One series relates to Huh-7. Briefly: Cytotoxicity against human Huh-7 cells infected with luciferase-expressing Plasmodium berghei assessed as effect on cell confluency pretreated for 1 hr followed by parasite infection and measured 46 hrs post infection by alamar blue staining based analysis. It is filed as toxicity. As to conditions: huh-7, 47 h. The procedure, abridged:
(§1)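 Huh7 hepatoma cells in RPMI-1640 with 10 % FCS, seeded at 1 × 10^4 per well and left overnight. Seven compound concentrations, serially diluted from 10 mM DMSO stocks, applied 1 h before infection; DMSO vehicle control. PbGFP-Luciferase sporozoites from An. stephensi salivary glands added 1:1, plates spun 1800 × g for 5 min. Confluency by AlamarBlue at 46 hpi; parasite load by firefly luciferase at 48 hpi. IC50 from nonlinear regression.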
A general note: Resazurin is reduced to fluorescent resorufin, in cell work by metabolically active cells.

Series [1] relates to Trypanosoma brucei brucei. As to the kind of experiment: Trypanocidal activity against Trypanosoma brucei brucei 221a assessed as parasite growth inhibition measured after 24 hrs by resazurin dye based microplate reader analysis. The series is classed as functional. The procedure, abridged:
(§2)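 Seeded at 1 × 10^4 mL-1 (T. b. brucei) or 5 × 10^4 mL-1 (HL-60) in Baltz medium with 16.7 % bovine serum and 0.9 % DMSO. Test compounds given as tenfold dilutions from 100 μM to 1 nM. Incubated at 37 °C, 5 % CO2. Resazurin added after 24 h, then a further 48 h. Absorbance read at 570/630 nm. GI50 obtained by linear interpolation; mean ± SD of three independent experiments.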

Series [2] in a line: Selectivity index, ratio of GI50 for human HL-60 cells to GI50 for Trypanosoma brucei brucei 221a. It is filed as toxicity. Conditions: for selectivity ratio: HL-60 cells versus Trypanosoma brucei brucei 221a, read-out: RatioGI50. The method, boiled down:
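Ratio of GI50 for HL-60 to GI50 for T. b. brucei, both from the resazurin growth assay.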

Another series deals with Plasmodium berghei. As to the kind of experiment: Antiplasmodial activity against luciferase-expressing Plasmodium berghei infected in human Huh-7 cells assessed as reduction in parasitic load pretreated for 1 hr with cells followed by parasite infection and measured 48 hrs post infection by firefly luciferase assay. It is filed as functional, organism-based. The method, boiled down: as §1

Another series relates to HL-60. Briefly: Cytotoxicity against human HL-60 cells assessed as cell growth inhibition measured after 24 hrs by resazurin dye based microplate reader analysis. Conditions: hl-60, 24 h. The series is classed as toxicity. The procedure, abridged:
as §2

In a further series the test system is Trypanosoma cruzi. As to the kind of experiment: Antitrypanosomal activity against trypomastigote form of Trypanosoma cruzi Dm28c expressing beta-galactosidase using chlorophenol red beta-D-galactopyranoside as enzyme substrate measured after 24 hrs by colorimetric analysis. It is filed as functional, organism-based.

With `CC[C@H](C)[C@H]1O[C@]2(CC[C@@H]1C)C[C@@H]1C[C@@H](C/C=C(\C)[C@H](NC(C)=O)[C@@H](C)/C=C/C=C3\CO[C@@H]4[C@H](O)C(C)=C[C@@H](C(=O)O1)[C@]34O)O2`, the Activity entry in the series on Huh-7 is listed as “Non-Toxic”. In addition, the 50% growth inhibitory concentration (GI50) in series [1] was 5.5 µM. For the same compound, in series [2], the selectivity ratio came out at 5.8. Also, the IC50 in the series with Plasmodium berghei (Plasmodium berghei, Huh-7) was 1.52 µM.

With `CC[C@H](C)[C@H]1O[C@]2(CC[C@@H]1C)C[C@@H]1C[C@@H](C/C=C(\C)[C@@H](O)[C@@H](C)/C=C/C=C3\CO[C@@H]4[C@H](O)C(C)=C[C@@H](C(=O)O1)[C@]34O)O2` [IVM AGLYCONE], the Activity entry in the series on Huh-7 was “Non-Toxic”. For the same compound, in series [1], the concentration for 50% growth inhibition (GI50) came to 6.1 µM. Also, the selectivity ratio in series [2] amounted to 5.8. Besides, in the series with Plasmodium berghei (Plasmodium berghei, Huh-7), the half-maximal inhibitory concentration (IC50) amounted to 5.45 µM.

As to `CC[C@H](C)[C@H]1O[C@]2(CC[C@@H]1C)C[C@@H]1C[C@@H](C/C=C(\C)[C@@H](O)[C@@H](C)/C=C/C=C3\CO[C@@H]4[C@H](O)[C@](C)(O)C=C(C(=O)O1)[C@]34O)O2`, the Activity result in the series with Huh-7 was “Non-Toxic”. Besides, the 50% growth inhibitory concentration (GI50) in series [1] is 12.1 µM. The selectivity ratio in series [2] is 2.6. Also, the concentration for half-maximal inhibition (IC50) with Plasmodium berghei (Plasmodium berghei, Huh-7) was determined as 2.85 µM.

For the compound `CC[C@H](C)[C@H]1O[C@]2(CC[C@@H]1C)C[C@@H]1C[C@@H](C/C=C(\C)[C@@H](O[C@H]3C[C@H](OC)[C@@H](O[C@H]4C[C@H](OC)[C@@H](O)[C@H](C)O4)[C@H](C)O3)[C@@H](C)/C=C/C=C3\CO[C@@H]4[C@H](O)[C@](C)(O)C=C(C(=O)O1)[C@]34O)O2`, the Activity entry in the series with Huh-7 is recorded as “Non-Toxic”. For the same compound, the GI50 in series [1] was determined as 20 µM. Besides, the selectivity ratio in series [2] is 1.6. For the same compound, in the series with Plasmodium berghei (Plasmodium berghei, Huh-7), the IC50 worked out at 4.72 µM.

`CC[C@H](C)[C@H]1O[C@]2(CC[C@@H]1C)C[C@@H]1C[C@@H](C/C=C(\C)[C@H](NC(C)=O)[C@@H](C)/C=C/C=C3\CO[C@@H]4[C@H](O)[C@](C)(O)C=C(C(=O)O1)[C@]34O)O2`: in the series with Huh-7, the Activity result is reported as “Non-Toxic”. Besides, the concentration for 50% growth inhibition (GI50) in series [1] amounted to 7.5 µM. Moreover, in series [2], the selectivity ratio stood at 4.5. Further, the IC50 in the series on Plasmodium berghei (Plasmodium berghei, Huh-7) worked out at 0.379 µM.

Regarding IVERMECTIN, in the series on HL-60, the 50% growth inhibitory concentration (GI50) came out at 31.3 µM. Also, the Activity entry in the series with Huh-7 is on record as “Non-Toxic”. The compound further registered a 50% effective concentration (EC50) in the series on Trypanosoma cruzi of 10.4 µM. Besides, the RatioGI50 in series [2] was 2.1. In addition, the half-inhibitory concentration (IC50) in the series with Plasmodium berghei (huh-7) was found to be 0.911 µM.

By GI50 is commonly meant the concentration that inhibits growth by half. The IC50 is the concentration needed to halve the response being measured. What is called EC50 is the concentration that produces a half-maximal response. Lower therefore signals an effect from little substance.

The record behind these values is ChEMBL document CHEMBL5537124, “Unexpected rearrangement of ivermectin in the synthesis of new derivatives with trypanocidal and antiplasmodial activities” (Eur J Med Chem, 2024).
